In the EternaBench riboswitch data:

Tested on: MS2 coat protein
Experiment: apparent Kd, MS2 coat protein; higher = weaker binding; RNA-MaP array; FMN 200 µM where present
Procedure, shortened: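 Each design was made on Illumina sequencing-chip clusters by stalled E. coli RNA polymerase and titrated with SNAP-549-labelled MS2 coat protein from 0.7 or 1.5 nM, doubling to 3 µM, in the absence and then the presence of constant ligand. The buffer was 100 mM Tris-HCl pH 7.5, 80 mM KCl, 4 mM MgCl2, BSA, DTT, yeast tRNA and Tween-20. The apparent Kd is the median of filtered per-cluster fits of binding curves, with green signal normalised to red-channel RNA signal and control-cluster median Fmax.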

[1] = designed as: OFF switch for flavin mononucleotide, no ligand
[2] = ligand present: flavin mononucleotide, designed as: OFF switch for flavin mononucleotide
[3] = designed as: ON switch for flavin mononucleotide, no ligand
[4] = ligand present: flavin mononucleotide, designed as: ON switch for flavin mononucleotide

Sequence	apparent Kd [1] [nM]	apparent Kd [2] [nM]	apparent Kd [3] [nM]	apparent Kd [4] [nM]
AGUCGGAGCAGAGGAUAUACAUGAGGAUCACCCAUGUAAUAAAGUGAAGCUUGGAAACAGGCAAUGUAGAAGGCUGCUCCGACA	11.3	68.6	–	–
UCCACUACUGAGAAGGGAUACAUAUAAUUUUAGUCAGGAUAUCGAUACAGUGCAGCAUGAGGACAUGAGGAUCACCCAUGUAUU	–	–	22.3	15.2
UUAAUUAACAAGAAGGCAUACAUGAGGAUCACCCAUGUUCUACAUGGAUAAUGAGGAUAUUGCUAAUACAUGAGGAUCACCCAU	53.6	50.8	–	–
UAAAAACAUGAGGAUCACCCAUGUGAAAAUAUGGGAGGAUAUACAAAGACGAGAGUCAAAGUAGAAGGCCUAAAAU	–	–	73.5	24.5
UUCAGCUCGUGAGGAUAUACAUGUGCUGGAAACAGCACUAUUGAGUUCACAUGAGGAUCACCCAUGUAGAAGGCACGAGCUGAG	15.2	27.9	–	–
CCAUGCGGAAUAGGAUAUUCAUUCAUGAGGAUAGAAGAAGGGUUACAUGAGGAUCACCCAUGUAUACACAUGAGGAUCCCUUAC	162	180	–	–
GAUACACAUGAGGAUCACCCAUGUGAGGAUAUGCGUACGUUGUCCGUAGGCGACGUGCGCAGAAGGCGCAAGGU	83.2	95.3	–	–
AGCUACGUUUCGUAGCAGUGUCAUCGAGAAGGCCCUUACAUGACAACAUGAGGAUCACCCAUGUGGGAGGAUAUCGAUGAUACA	–	–	11.4	8.98
CCGGAAUUGCAGGAUAUAGGAGUCGAUAGACACCUAGAAGGGCAGACAUGAGGAUCACCCAUGUGUCCUACCGG	18.6	31.2	–	–
AAAAAGCUAGGAUAUACAUGAAAAAAAAAAAAGUAAAAAAAACAUGAGGAUCACCCAUGUAGAAGGAGCAAAAA	44	39.5	–	–
UUCUACAAGUAAGGAUAUCGGCUAUAGUUAACUCGAGAAGGUACAUGAGGAUCACCCAUGUAGUAGAUACAGACUACUGGCUUG	10.9	13.3	–	–
UUGGACUUCGUAGGAUAUGUAGGAUAUUCCUACAUGAGGAUCACCCAUGUUGACAUGGAAGAAGGACAGAAGGACGAUGUCCAU	–	–	257	4.12
ACGCUUUGGGAGAAGGUACUUUAAAUUUUUUCCACAUGAGGAUCACCCAUGUAAGGAUAUCCCAUCGUUAAAUAUUCUACAGCA	8.4	7.06	–	–
AUUUAGAGAGGAUAUAUAAUGUGAAACAUGAGGAUCACCCAUGUAAUAUUAUGGAUGUAAAUAGAAGGCUCAUUUA	32.7	27.7	–	–
GGAUAGGACAGAGGAUAUACGUGCUAGAGAUACUAGCAAAAUUUCCUCACAUGAGGAUCACCCAUGUAGAAGGCUGUCCUUUCG	17.9	473	–	–
GUCGGAAACGACAAAAGUAGCAUAGGAGAAGGCAUGUCAUAAGACAUGAGGAUCACCCAUGUCCGUGAGGAUAUCCUAUGCUAC	–	–	8.14	6.15
AAUAUGAGCUGGUUUAAAACCUAAACAUGAGGAUCACCCAUGUAGGAUAUCAGCACGAUAAGUGCUGAGAAGGACAUCCAGCUC	15	14.7	–	–
CGCUCAAUUACUUUGAAUAGAAUCAGAAGGCGUUACAUGAGGAUCACCCAUGUUAUGACGUGUAACGAGGAUAUGAAUUGAGCG	7.18	30.5	–	–
CAAUUGGCACAGAAGGGUGACAUGAGGAUCACCCAUGUAGCGUGGCAUUCAGGAGGAGCCACGCCACAGGAUAUGUGCGGGCAC	–	–	107	155
UUUCAGCAAGGAUAUACGGGCUGUGCUUUUCAUUUCUUACAACAUGAGGAUCACCCAUGUAGAAGGUGCAUCUU	72.5	111	–	–
ACGCAGCUGGGUAAGGAUAUCGGUGGUAAAACAUGAGGAUCACCCAUGUCCGAAGCUCGGACCUCCGAGAAGGUGCCCGGCUGCG	–	–	8.17	8.14
AAAAAGUCAGGAUAUGGAAAAAAAAAAAAAAAAAAAAAAAACCAGAAGGGACAUGAGGAUCACCCAUGUAAAAA	71.5	43.8	–	–
GCAAUAGCAUGAGGAUAUGCUGGAGUUUAGACAGUAGAAGGCAUGUCAUAAGACAUGAGGAUCACCCAUGUAGUUACAAUGGCA	–	–	18.4	13.6
UCAUUUACCACAGGAUAUAUUCAUAUACAGUUGUUUGGCUCUUACAUGUUAGUAGAAGGGUGCAACAUGAGGAUCACCCAUGUA	–	–	298	163
UGUCGGAGCAGAGGAUAUUACAUGAGGAUCACCCAUGUAUGAACCAAUAGCUGGAAACAGCAGUGUAAGAAGGCUGCUCCGACA	12.5	143	–	–
UGCGUGGUCACAGGAUAUGCAAGAUAAACUUUAGCAGAAGGGUGAUCAAUUAGCUCAAUACCACAUGAGGAUCACCCAUGUCUA	–	–	62.9	314
ACAUCUCGAGCCGACGGGAGAGUACAUGAGGAUCACCCAUGUGAGGAUAUCCCUGAGAAGACGGCGGAGAAGGCACUGGGUAGG	6.33	10.4	–	–
CAGUACUGAGGAUAUACAUGAGGAUCACCCAUGUGCCUUAGCUAGGAUACUAGCAUUAGUAGAAGGCAGUACUG	14.1	158	–	–
